Results reported in article PMC11250141 (RSC Advances, 2024).

Tests used:
[1] = DPPH˙ scavenging activity; settings: 30 min, 515 nm; tested 10–100 µg mL^−1
Outline: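 Test compound (10–100 µg mL⁻¹) or 80% methanol control was mixed 1:2 (v/v) with DPPH solution, shaken, and kept 30 min at room temperature in the dark. Absorbance was read at 515 nm. Scavenging % = 100 × (1 − A sample/A DPPH blank). Ferulic and syringic acids served as references. Run in triplicate.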

[2] = Cell viability; type: cell-based; settings: human, Caco-2 cells
Outline: (§1)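 Caco-2 and Vero cells were grown in DMEM with 10% FBS, and HUVEC in DMEM-F12 with 10% FBS, at 37 °C and 5% CO₂. Cells were seeded at 5.000 per well 24 h before treatment. Test compound was diluted from a 100 mM DMSO stock into 1% FBS medium at 1, 10, 30, 50, 100 and 150 µM. Controls were 10% DMSO and medium alone. At 24, 48 and 72 h, cells got resazurin (0.5 mg mL⁻¹ solution) for 4 h, read at ex 560/em 590 nm. IC50 was from curve fitting.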

[3] = Cell viability; type: cell-based; settings: human, HUVEC cells
Outline: as §1

[4] = Cell viability; type: cell-based; settings: African green monkey, Vero cells
Outline: as §1

[5] = SO + additive at 200 ppm; for T 5 (5% mass loss) / T 10 (10% mass loss) / T 50 (50% mass loss) / T onset (decomposition temperature: onset temperature): TGA in air
Outline: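 Thermogravimetry of sunflower oil with 200 ppm test compound: about 10 mg oil in a Pt crucible was heated from ambient to 700 °C at 5 °C min⁻¹ in air (60 mL min⁻¹), with N₂ purge on the balance. Onset temperature and temperatures at 5, 10 and 50% mass loss came from TG/DTG curves and were compared with unsupplemented oil.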

[6] = Lipoperoxidation; settings: 220 °C; for Reduction in secondary oxidation (TBARS) in comparison with SOcontrol / TBARS value: SO + additive 200 ppm; for TBARS value: 30 min
Outline: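 Sunflower oil with 200 ppm test compound was heated on a hot plate at 25, 100, 180 and 220 °C for 30 min (ramp 2 °C min⁻¹). Oil (0.5 mL) was vortexed with TBA/TCA/HCl and centrifuged 3500 rpm for 5 min. Supernatant was heated 90 °C for 15 min and read at 535 nm against an MDA curve, as nmol MDA per mL oil. Unsupplemented oil was the control. Run in triplicate.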

[7] = Cytotoxic effect, summary over the three cell lines; type: cell-based; settings: human (Caco-2, HUVEC); African green monkey (Vero), Caco-2, HUVEC and Vero cells
Outline: as §1

| SMILES | Antioxidant capacity (DPPH), IC50 [1] [mg/L] | IC50 at 24 h [2] [µM] | IC50 at 48 h [2] [µM] | IC50 at 72 h [2] [µM] | IC50 at 24 h [3] [µM] | IC50 at 48 h [3] [µM] | IC50 at 72 h [3] [µM] | IC50 at 24 h [4] [µM] | IC50 at 48 h [4] [µM] | IC50 at 72 h [4] [µM] | T 5 (5% mass loss) [5] [°C] | T 10 (10% mass loss) [5] [°C] | T 50 (50% mass loss) [5] [°C] | T onset (decomposition temperature: onset temperature) [5] [°C] | Reduction in secondary oxidation (TBARS) in comparison with SOcontrol [6] [times] | TBARS value [6] [nmol/mL] | IC50 [7] [µM] | also measured |
| --- | --- | --- | --- | --- | --- | --- | --- | --- | --- | --- | --- | --- | --- | --- | --- | --- | --- | --- |
| CCOc1ccc(/C=C/C(=O)O)cc1OC [Compound 3a, (E)-3-(4-Ethoxy-3-methoxyphenyl)acrylic acid] | 56.50 ± 2.38 | > 100 | > 100 | > 100 | > 100 | > 100 | > 100 | > 100 | > 100 | > 100 |  |  |  |  |  |  |  |  |
| CCCOc1ccc(/C=C/C(=O)O)cc1OC [Compound 3b, (E)-3-(3-Methoxy-4-propoxyphenyl)acrylic acid] | 90.43 ± 1.63 | > 100 | > 100 | > 100 | > 100 | > 100 | > 100 | > 100 | > 100 | > 100 | 376 | 390 | 423 | 344 | 5 | 8.88 |  | Difference of degradation temperature in comparison to SO at 5% mass loss [5]: 35 °C; Difference of degradation temperature in comparison to SO at 10% mass loss [5]: 25 °C; Difference of degradation temperature in comparison to SO at 50% mass loss [5]: 4 °C |
| CCCCCOc1ccc(/C=C/C(=O)O)cc1OC [Compound 3c, (E)-3-(3-Methoxy-4-(pentyloxy)phenyl)acrylic acid] | >100 | > 100 | > 100 | > 100 | > 100 | > 100 | > 100 | > 100 | > 100 | > 100 | 370 | 386 | 424 | 343 | 6 | 7.68 |  | TBARS value (level of SO oxidation) ([6]; SO + additive): 7.68 nmol/L |
| CCCCCCOc1ccc(/C=C/C(=O)O)cc1OC [Compound 3d, (E)-3-(4-(Hexyloxy)-3-methoxyphenyl)acrylic acid] | >100 | > 100 | > 100 | > 100 | > 100 | > 100 | > 100 | > 100 | > 100 | > 100 |  |  |  |  |  |  |  |  |
| CCCCCCCCOc1ccc(/C=C/C(=O)O)cc1OC [Compound 3e, (E)-3-(3-Methoxy-4-(octyloxy)phenyl)acrylic acid] | >100 | > 100 | > 100 | 96.2 ± 1.1 | 90 ± 1.03 | 53.1 ± 1.02 | 54.4 ± 1.05 | > 100 | > 100 | > 100 |  |  |  |  |  |  | < 100 |  |
| CCCCCCCCCCOc1ccc(/C=C/C(=O)O)cc1OC [Compound 3f, (E)-3-(4-(Decyloxy)-3-methoxyphenyl)acrylic acid] | >100 | > 100 | 88.7 ± 1.08 | 76.8 ± 1.08 | 55.6 ± 1.05 | 26.4 ± 1.06 | 25.4 ± 1.08 | > 100 | > 100 | > 100 |  |  |  |  |  |  | < 100 |  |
